Values after ≈ are worked out from the molar mass of the structure shown. Active and inactive are the calls of the source. The rule behind the calls is not given here.
Assays:
Fusarium solani [1] = assay: Antifungal activity against inoculum of 1x10^4 conidia/ml Fusarium solani isolate 95-2478 after 24 hrs by XTT assay; type: functional, organism-based; conditions: isolate 95-2478, 24 h
Method in brief: (§1)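 Isolate 95-2478 conidia were grown 10 days at 37°C on potato dextrose agar. They were exposed in microtiter trays to posaconazole (DMSO stock; final 0 to 8 μg/ml) in RPMI with 2% glucose and 0.165 M MOPS, pH 7.0. Incubation ran 24 or 48 h, and XTT reduction was read at 492 nm in triplicate. Absorbance was expressed as percent of growth control, and IC50/IC90 came from a four-parameter inhibitory sigmoid fit.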

Fusarium solani [2] = assay: Antifungal activity against inoculum of 1x10^4 conidia/ml Fusarium solani isolate 95-2478 after 48 hrs by XTT assay; type: functional, organism-based; conditions: isolate 95-2478, 48 h; method in brief: as §1
Fusarium solani [3] = assay: Antifungal activity against inoculum of 1x10^5 conidia/ml Fusarium solani isolate 95-2478 after 24 hrs by XTT assay; type: functional, organism-based; conditions: isolate 95-2478, 24 h; method in brief: as §1
Fusarium solani [4] = assay: Antifungal activity against inoculum of 1x10^5 conidia/ml Fusarium solani isolate 95-2478 after 48 hrs by XTT assay; type: functional, organism-based; conditions: isolate 95-2478, 48 h; method in brief: as §1
[5] = Drug concentration in uninfected nonimmunosppressed ICR mouse serum at 50 mg/kg, po BID after 4 hrs; type: ADME, organism-based; design: dose 50 mg/kg, route oral; conditions: read-out: Drug uptake
Method in brief: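 Uninfected, nonimmunosuppressed mice received 5 oral-gavage BID doses, and serum was taken 4 h after the last dose. Serum (100 μl, duplicate) was placed in wells cut in potato dextrose agar seeded with Candida kefyr ATCC 66028 at 1 × 10^4 cells/ml. Inhibition zones were measured after 48 h, and concentration was interpolated from a standard curve.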

Fusarium solani [6] = assay: Antifungal activity against high inoculum 2.9 x 10^6 conidia/animal Fusarium solani infected in ICR mouse assessed as rate of survival at 6.25 mg/kg, po BID treated after 12 hrs of inoculation; type: functional, organism-based; design: dose 6.25 mg/kg
Method in brief: (§2)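 Neutropenic ICR mice (5-fluorouracil 150 mg/kg i.v., day −1) were infected i.v. with F. solani 95-2478 conidia. Posaconazole oral suspension was gavaged BID starting 12 h postinoculation and continued to day 9, then mice were followed off therapy to day 15. Moribund mice were euthanized and death was recorded the next day. Median and percent survival come from Kaplan-Meier curves versus untreated controls.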

Fusarium solani [7] = assay: Antifungal activity against high inoculum 2.9 x 10^6 conidia/animal Fusarium solani infected in ICR mouse assessed as rate of survival at 12.5 mg/kg, po BID treated after 12 hrs of inoculation; type: functional, organism-based; design: dose 12.5 mg/kg; method in brief: as §2
Fusarium solani [8] = assay: Antifungal activity against high inoculum 2.9 x 10^6 conidia/animal Fusarium solani infected in ICR mouse assessed as rate of survival at 25 mg/kg, po BID treated after 12 hrs of inoculation; type: functional, organism-based; design: dose 25 mg/kg; method in brief: as §2
Fusarium solani [9] = assay: Antifungal activity against high inoculum 2.9 x 10^6 conidia/animal Fusarium solani infected in ICR mouse assessed as rate of survival at 50 mg/kg, po BID treated after 12 hrs of inoculation; type: functional, organism-based; design: dose 50 mg/kg; method in brief: as §2
Fusarium solani [10] = assay: Antifungal activity against inoculum range 6.5 x 10^5 to 6.8 x 10^5 conidia/animal Fusarium solani infected in ICR mouse assessed as rate of survival at 6.25 mg/kg, po BID treated after 12 hrs of inoculation; type: functional, organism-based; design: dose 6.25 mg/kg; method in brief: as §2
Fusarium solani [11] = assay: Antifungal activity against inoculum range 6.5 x 10^5 to 6.8 x 10^5 conidia/animal Fusarium solani infected in ICR mouse assessed as rate of survival at 12.5 mg/kg, po BID treated after 12 hrs of inoculation; type: functional, organism-based; design: dose 12.5 mg/kg; method in brief: as §2
Fusarium solani [12] = assay: Antifungal activity against inoculum range 6.5 x 10^5 to 6.8 x 10^5 conidia/animal Fusarium solani infected in ICR mouse assessed as rate of survival at 25 mg/kg, po BID treated after 12 hrs of inoculation; type: functional, organism-based; design: dose 25 mg/kg; method in brief: as §2
Fusarium solani [13] = assay: Antifungal activity against inoculum range 6.5 x 10^5 to 6.8 x 10^5 conidia/animal Fusarium solani infected in ICR mouse assessed as rate of survival at 50 mg/kg, po BID treated after 12 hrs of inoculation; type: functional, organism-based; design: dose 50 mg/kg; method in brief: as §2
Fusarium solani [14] = assay: Antifungal activity against inoculum range 7.7 x 10^4 to 7.8 x 10^4 conidia/animal Fusarium solani infected in ICR mouse assessed as rate of survival at 6.25 mg/kg, po BID treated after 12 hrs of inoculation; type: functional, organism-based; design: dose 6.25 mg/kg; method in brief: as §2
Fusarium solani [15] = assay: Antifungal activity against inoculum range 7.7 x 10^4 to 7.8 x 10^4 conidia/animal Fusarium solani infected in ICR mouse assessed as rate of survival at 12.5 mg/kg, po BID treated after 12 hrs of inoculation; type: functional, organism-based; design: dose 12.5 mg/kg; method in brief: as §2
Fusarium solani [16] = assay: Antifungal activity against inoculum range 7.7 x 10^4 to 7.8 x 10^4 conidia/animal Fusarium solani infected in ICR mouse assessed as rate of survival at 25 mg/kg, po BID treated after 12 hrs of inoculation; type: functional, organism-based; design: dose 25 mg/kg; method in brief: as §2
Fusarium solani [17] = assay: Antifungal activity against inoculum range 7.7 x 10^4 to 7.8 x 10^4 conidia/animal Fusarium solani infected in ICR mouse assessed as rate of survival at 50 mg/kg, po BID treated after 12 hrs of inoculation; type: functional, organism-based; design: dose 50 mg/kg; method in brief: as §2
Fusarium solani [18] = assay: Antifungal activity against high inoculum 2.9 x 10^6 conidia/animal Fusarium solani infected in ICR mouse assessed as bacterial count in kidney tissue at 6.25 mg/kg, po BID treated after 12 hrs of inoculation; type: functional
Method in brief: (§3)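 Outbred ICR mice were made neutropenic with 5-fluorouracil 150 mg/kg i.v. 1 day before i.v. infection with F. solani isolate 95-2478 conidia (0.2 ml). Posaconazole oral suspension was given by gavage BID from 12 h after inoculation until day 9. Kidneys from moribund animals were homogenized and plated on potato dextrose agar, and CFU/g was counted after 48 h. Group medians were compared with untreated controls by Mann-Whitney.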

Fusarium solani [19] = assay: Antifungal activity against high inoculum 2.9 x 10^6 conidia/animal Fusarium solani infected in ICR mouse assessed as bacterial count in kidney tissue at 12.5 mg/kg, po BID treated after 12 hrs of inoculation; type: functional; method in brief: as §3
Fusarium solani [20] = assay: Antifungal activity against high inoculum 2.9 x 10^6 conidia/animal Fusarium solani infected in ICR mouse assessed as bacterial count in kidney tissue at 25 mg/kg, po BID treated after 12 hrs of inoculation; type: functional; method in brief: as §3
Fusarium solani [21] = assay: Antifungal activity against high inoculum 2.9 x 10^6 conidia/animal Fusarium solani infected in ICR mouse assessed as bacterial count in kidney tissue at 50 mg/kg, po BID treated after 12 hrs of inoculation; type: functional; method in brief: as §3

Compound `CC[C@@H]([C@H](C)O)n1ncn(-c2ccc(N3CCN(c4ccc(OC[C@@H]5CO[C@@](Cn6cncn6)(c6ccc(F)cc6F)C5)cc4)CC3)cc2)c1=O` [POSACONAZOLE] has an IC50 (Fusarium solani [1]) of 1.7 µg/mL (≈ 2.43 µM), an IC90 (Fusarium solani [1]) of 4.1 µg/mL (≈ 5.85 µM) and an IC50 (Fusarium solani [2]) of 4.7 µg/mL (≈ 6.71 µM). For the same compound, the IC90 (Fusarium solani [2]) was greater than 8 µg/mL, the IC90 (Fusarium solani [3]) was 7.2 µg/mL (≈ 10.3 µM) and the IC90 (Fusarium solani [3]; read-out: IC90) was greater than 8 µg/mL. For the same compound, the IC50 (Fusarium solani [4]) was greater than 8 µg/mL, the IC90 (Fusarium solani [4]) was greater than 8 µg/mL and the concentration at 4 h [5] was 5300 ng/mL. The Activity (Fusarium solani [6]) was “Active”, the Activity (Fusarium solani [7]) was “Active” and the Activity (Fusarium solani [8]) was “Active”. The Activity (Fusarium solani [9]) was “Active”, the Activity (Fusarium solani [10]) was “Active” and the Activity (Fusarium solani [11]) was “Active”. For the same compound, the Activity (Fusarium solani [12]) was “Active”, the Activity (Fusarium solani [13]) was “Active” and the Activity (Fusarium solani [14]) was “Active”. The Activity (Fusarium solani [15]) was “Active”, the Activity (Fusarium solani [16]) was “Active” and the Activity (Fusarium solani [17]) was “Active”. For the same compound, the log10CFU/g (Fusarium solani [18]) was 5.6, the log10CFU/g (Fusarium solani [19]) was 5.3 and the log10CFU/g (Fusarium solani [20]) was 5.3. It also gave a log10CFU/g (Fusarium solani [21]) of 5.2.
